Laboratory results: ChEMBL document CHEMBL4385599, “Neutral sphingomyelinase 2 inhibitors based on the 4-(1H-imidazol-2-yl)-2,6-dialkoxyphenol scaffold” (Eur J Med Chem, 2019)

Legend:
[1] = Metabolic stability in human liver microsomes assessed as parent compound remaining in presence of UDPGA at 5 uM measured after 1 hr by LC/MS/MS method; format: ADME, Microsome
Summary of the method: (§1)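 Glucuronidation: compound in 50 mM Tris-HCl pH 7.5 with microsomes 0.5 mg/mL, 8 mM MgCl2, 25 μg/mL alamethicin, preincubated at 37 °C; started with UDPGA 2 mM final, triplicate; 60 min; quenched with cold acetonitrile plus internal standard; parent remaining by LC/MS/MS; cofactor-free controls.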

[2] = Ratio of drug level in brain to plasma in CD-1 mouse at 10 mg/kg, po measured after 2 hrs by UPLC and LC-MS/MS analysis; format: ADME, organism-based
Summary of the method: (§2)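 Male CD-1 mice (25–30 g), single oral gavage 10 mg/kg in 5% DMSO, 5% polysorbate 80, 90% saline; 3 mice per time point, sacrificed at 0.5 and 2 h. Cardiac blood into heparin, plasma by centrifugation; brains flash frozen. Acetonitrile extraction with losartan internal standard; quantified by UPLC–LC-MS/MS against calibration curves in naïve plasma/brain matrix.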

[3] = Metabolic stability in mouse liver microsomes assessed as parent compound remaining in presence of UDPGA at 5 uM measured after 1 hr by LC/MS/MS method; format: ADME, Microsome; summary of the method: as §1
[4] = Metabolic stability in mouse liver microsomes assessed as parent compound remaining at 5 uM in presence of NADPH regenerating system measured after 1 hr by LC/MS/MS method; format: ADME, Microsome
[5] = Metabolic stability in human liver microsomes assessed as parent compound remaining at 5 uM in presence of NADPH regenerating system measured after 1 hr by LC/MS/MS method; format: ADME, Microsome
Homo sapiens [6] = species: Homo sapiens; experiment: Selectivity index, ratio of IC50 for alkaline phosphatase (unknown origin) to IC50 for Inhibition of human recombinant nSMase expressed in HEK293 cells; format: cell-based
[7] = biological target: T1, Sphingomyelin phosphodiesterase 3 (Homo sapiens, UniProt Q9NY59); experiment: Inhibition of human recombinant nSMase expressed in HEK293 cells using sphingomyelin as substrate by alkaline phosphatase, choline oxidase and horseradish peroxidase dependent H2O2 detection based fluorescence coupled assay
T1 sequence (Q9NY59 whole entry): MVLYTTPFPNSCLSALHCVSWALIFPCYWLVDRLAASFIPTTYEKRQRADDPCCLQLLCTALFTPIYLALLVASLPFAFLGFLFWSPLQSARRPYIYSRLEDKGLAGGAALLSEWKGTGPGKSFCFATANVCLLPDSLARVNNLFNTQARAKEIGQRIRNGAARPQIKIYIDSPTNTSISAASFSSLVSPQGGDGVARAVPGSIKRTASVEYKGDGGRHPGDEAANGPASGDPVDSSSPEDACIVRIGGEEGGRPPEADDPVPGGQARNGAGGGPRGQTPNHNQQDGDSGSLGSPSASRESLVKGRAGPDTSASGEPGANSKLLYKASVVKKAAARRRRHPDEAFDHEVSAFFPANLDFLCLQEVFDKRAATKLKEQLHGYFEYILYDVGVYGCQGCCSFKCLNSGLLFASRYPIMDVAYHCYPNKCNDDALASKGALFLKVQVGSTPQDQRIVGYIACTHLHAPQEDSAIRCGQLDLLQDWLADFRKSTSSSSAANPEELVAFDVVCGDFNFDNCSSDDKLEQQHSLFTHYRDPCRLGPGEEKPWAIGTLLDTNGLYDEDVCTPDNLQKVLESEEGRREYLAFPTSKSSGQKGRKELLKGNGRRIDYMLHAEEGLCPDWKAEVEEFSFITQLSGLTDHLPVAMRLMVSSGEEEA
Summary of the method: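 Fluorescence-based coupled assay with human recombinant nSMase2, alkaline phosphatase and choline oxidase; IC50 values are mean ± SD of at least three experiments.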

[8] = Selectivity index, ratio of IC50 for horseradish peroxidase to IC50 for Inhibition of human recombinant nSMase expressed in HEK293 cells; format: cell-based
Homo sapiens [9] = species: Homo sapiens; experiment: Selectivity index, ratio of IC50 for choline oxidase (unknown origin) to IC50 for Inhibition of human recombinant nSMase expressed in HEK293 cells; format: cell-based
[10] = Drug level in CD-1 mouse treated with at 10 mg/kg, po 4-(4,5-Diisopropyl-1H-imidazol-2-yl)-2,6-dimethoxyphenol hydrochloride assessed as compound formation measured after 2 hrs by UPLC and LC-MS/MS analysis; format: ADME, organism-based; details: in vivo; summary of the method: as §2
[11] = biological target: T2, Sphingomyelin phosphodiesterase 3 (Rattus norvegicus, UniProt O35049); experiment: Inhibition of rat brain neutral sphingomyelinase pre-incubated for 30 mins before p-nitrophenyl/phosphorylcholine substrate addition by spectrophotometry
T2 sequence (O35049 whole entry): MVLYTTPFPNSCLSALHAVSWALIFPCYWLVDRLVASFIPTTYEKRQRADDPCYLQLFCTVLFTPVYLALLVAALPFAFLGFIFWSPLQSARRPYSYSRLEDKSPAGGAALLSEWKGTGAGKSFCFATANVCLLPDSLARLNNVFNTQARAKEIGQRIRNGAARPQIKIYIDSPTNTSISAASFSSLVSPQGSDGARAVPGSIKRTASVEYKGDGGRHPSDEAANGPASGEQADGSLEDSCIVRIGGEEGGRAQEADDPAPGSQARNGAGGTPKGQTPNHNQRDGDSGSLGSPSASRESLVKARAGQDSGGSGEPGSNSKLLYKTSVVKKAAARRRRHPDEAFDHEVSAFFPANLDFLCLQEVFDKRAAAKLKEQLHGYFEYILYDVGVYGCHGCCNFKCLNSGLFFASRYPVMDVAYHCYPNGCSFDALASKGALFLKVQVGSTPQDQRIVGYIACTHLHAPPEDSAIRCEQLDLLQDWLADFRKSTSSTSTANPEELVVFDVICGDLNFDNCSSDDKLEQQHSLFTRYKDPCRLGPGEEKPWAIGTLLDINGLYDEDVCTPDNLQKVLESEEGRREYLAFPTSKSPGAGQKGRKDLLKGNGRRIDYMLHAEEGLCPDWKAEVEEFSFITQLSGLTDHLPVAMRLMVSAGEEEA

Structure (SMILES) | Stability [1] [%] | BPR [2] [%] | Stability [3] [%] | Stability [4] [%] | Stability [5] [%] | Ratio IC50 (Homo sapiens [6]) | IC50 [7] [nM] | Ratio IC50 [8] | Ratio IC50 (Homo sapiens [9]) | Drug uptake [10] | IC50 [11] [nM]
COc1cc(-c2nc(-c3cccs3)c(-c3ccccc3)[nH]2)cc(OC)c1O | 50 | 17 | 67 | 95 | 95 |  |  |  |  |  | 
CC(C)Oc1cc(-c2nc(-c3ccccc3)c(-c3cccs3)[nH]2)cc(OC(C)C)c1O |  |  | > 95 | 4 |  | > 5 | 40 | > 5 | > 5 |  | 
Oc1ccccc1-c1nc(-c2ccccc2)c(-c2cccs2)[nH]1 |  |  |  |  |  | > 5 | > 100000 | > 5 | > 5 |  | 
COc1cc(-c2nc(-c3ccco3)c(-c3ccco3)[nH]2)cc(OC)c1O |  |  |  |  |  | > 5 | 40 | > 5 | > 5 |  | 
Oc1c(OCC(F)(F)F)cc(-c2nc(-c3ccccc3)c(-c3cccs3)[nH]2)cc1OCC(F)(F)F |  |  |  | > 95 | 94 | > 5 | 70 | > 5 | > 5 |  | 
COc1cc(-c2nc3c([nH]2)CCCC3)cc(OC)c1O |  |  |  |  |  | < 5 | 420 | < 5 | < 5 |  | 
Oc1c(Cl)cc(-c2nc(-c3ccccc3)c(-c3cccs3)[nH]2)cc1Cl |  |  |  |  |  | > 5 | > 100000 | > 5 | > 5 |  | 
COc1cc(-c2nc(-c3ccccc3)c(-c3cccs3)[nH]2)cc(OC)c1OC |  |  |  |  |  | > 5 | > 100000 | > 5 | > 5 |  | 
COc1cc(-c2nc(-c3ccc(C)cc3)c(-c3ccc(C)cc3)[nH]2)cc(OC)c1O |  |  |  | > 95 | > 95 | > 5 | 70 | > 5 | > 5 |  | 
Oc1ccc(-c2nc(-c3ccccc3)c(-c3cccs3)[nH]2)cc1 |  |  |  |  |  | < 5 | 2100 | < 5 | < 5 |  | 
Oc1c(OC2CCCC2)cc(-c2nc(-c3ccccc3)c(-c3cccs3)[nH]2)cc1OC1CCCC1 |  |  |  |  |  | > 5 | 120 | > 5 | > 5 |  | 
CCOc1cc(-c2nc(-c3ccccc3)c(-c3cccs3)[nH]2)cc(OCC)c1O |  |  |  | 35 |  | > 5 | 10 | > 5 | > 5 |  | 
COc1cc(-c2nc(C)c(C)[nH]2)cc(OC)c1O |  |  |  |  |  | < 5 | 520 | < 5 | < 5 |  | 
COc1cc(OC)cc(-c2nc(-c3ccccc3)c(-c3cccs3)[nH]2)c1 |  |  |  |  |  | > 5 |  | > 5 | > 5 |  | 
COc1cc(-c2nc(-c3ccccc3)c(C(C)C)[nH]2)cc(OC)c1O |  |  |  | 94 | > 95 | > 5 | 70 | > 5 | > 5 |  | 
CCCCc1[nH]c(-c2cc(OC)c(O)c(OC)c2)nc1C |  |  |  |  |  | > 5 |  | > 5 | > 5 |  | 
COc1cc(-c2nc(-c3cccs3)c(C)[nH]2)cc(OC)c1O |  |  |  | 95 | 73 | > 5 | 20 | > 5 | > 5 |  | 

Structure (SMILES) | Stability [1] [%] | BPR [2] [%] | Stability [3] [%] | Stability [4] [%] | Stability [5] [%] | Ratio IC50 (Homo sapiens [6]) | IC50 [7] [nM] | Ratio IC50 [8] | Ratio IC50 (Homo sapiens [9]) | Drug uptake [10] | IC50 [11] [nM]
COc1cc(-c2nc(-c3cccs3)c(-c3cccs3)[nH]2)cc(OC)c1O |  |  |  |  |  | > 5 |  | > 5 | > 5 |  | 
COc1cc(-c2ncc[nH]2)cc(OC)c1O |  |  |  |  |  | > 5 | 420 | > 5 | > 5 |  | 
COc1cc(C2=NCCN2)cc(OC)c1O |  |  |  |  |  | > 5 | > 100000 | > 5 | > 5 |  | 
COc1cc(-c2ncc(-c3ccccc3)[nH]2)cc(OC)c1O |  |  |  |  |  | > 5 |  | > 5 | > 5 |  | 
COc1cc(-c2nc(-c3ccc(C)cc3)c[nH]2)cc(OC)c1O |  |  |  |  |  | > 5 | 130 | > 5 | > 5 |  | 
Oc1cccc(-c2nc(-c3ccccc3)c(-c3cccs3)[nH]2)c1 |  |  |  |  |  | > 5 | > 100000 | > 5 | > 5 |  | 
CC(C)(C)Oc1cc(-c2nc(-c3ccccc3)c(-c3cccs3)[nH]2)cc(OC(C)(C)C)c1O |  |  |  |  |  | > 5 | 520 | > 5 | > 5 |  | 
COc1cc(-c2nc(-c3ccccc3)c(-c3ccccc3)[nH]2)cc(OC)c1O |  |  |  | > 95 | > 95 | > 5 |  | > 5 | > 5 |  | 
COc1cc(-c2nc(C(C)C)c(C(C)C)[nH]2)cc(OC)c1O[C@@H]1O[C@H](C(=O)O)[C@@H](O)[C@H](O)[C@H]1O |  |  |  |  |  |  |  |  |  | Active | 
CCc1nc(-c2cc(OC)c(O)c(OC)c2)[nH]c1CC |  |  |  | 75 | > 95 | > 5 | 120 | > 5 | > 5 |  | 
COc1cc(-c2ncc(C)[nH]2)cc(OC)c1O |  |  |  |  |  | < 5 | 220 | < 5 | < 5 |  | 
O=C(/C=C\c1ccc(/C=C\C(=O)Nc2ccc(C3=NCCN3)cc2)cc1)Nc1ccc(C2=NCCN2)cc1 |  |  |  |  |  |  |  |  |  |  | 1000
COc1ccc(-c2nc(-c3cc(OC)c(O)c(OC)c3)[nH]c2-c2ccc(OC)cc2)cc1 |  |  |  | 73 | 75 | > 5 |  | > 5 | > 5 |  | 
COc1cc(-c2nccs2)cc(OC)c1O |  |  |  |  |  | < 5 | 20000 | < 5 | < 5 |  | 
COc1cc(-c2nc(C)c(-c3ccccc3)[nH]2)cc(OC)c1O |  |  |  | 82 | 95 | > 5 |  | > 5 | > 5 |  | 
COc1cc(-c2nc(-c3ccccc3)c(-c3cccs3)[nH]2)ccc1O |  |  |  |  |  | > 5 |  | > 5 | > 5 |  | 
